Where two headings read alike, the source gives them in different places.
Experiments:
[1] = molecular target: T1, α-subunit of the bovine retinal rod CNG channel (RETα) (Bos taurus, UniProt Q00194); format: biochemical; conditions: for Ki: Ki (apparent affinity)
T1 sequence (Q00194 1-690): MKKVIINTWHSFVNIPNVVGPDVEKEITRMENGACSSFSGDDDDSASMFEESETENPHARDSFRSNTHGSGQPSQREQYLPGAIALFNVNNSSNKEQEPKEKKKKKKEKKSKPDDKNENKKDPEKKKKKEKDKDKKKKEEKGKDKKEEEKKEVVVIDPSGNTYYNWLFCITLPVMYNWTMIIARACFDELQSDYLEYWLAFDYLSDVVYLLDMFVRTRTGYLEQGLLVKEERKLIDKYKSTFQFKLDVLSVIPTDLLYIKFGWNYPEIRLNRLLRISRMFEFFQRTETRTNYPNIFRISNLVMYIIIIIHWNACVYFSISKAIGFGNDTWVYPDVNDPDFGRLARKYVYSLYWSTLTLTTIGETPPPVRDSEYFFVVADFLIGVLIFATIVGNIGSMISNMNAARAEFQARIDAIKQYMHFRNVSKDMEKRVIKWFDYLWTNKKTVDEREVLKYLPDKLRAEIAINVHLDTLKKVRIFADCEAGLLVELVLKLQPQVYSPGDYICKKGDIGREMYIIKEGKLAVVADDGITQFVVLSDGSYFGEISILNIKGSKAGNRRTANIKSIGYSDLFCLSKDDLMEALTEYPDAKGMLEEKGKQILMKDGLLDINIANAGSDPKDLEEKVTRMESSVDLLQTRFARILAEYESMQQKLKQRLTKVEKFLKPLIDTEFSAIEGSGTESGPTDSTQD
Summary of the method: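 RETα was expressed in oocytes from 50 nl of 50 ng/μl RNA. Inside-out patches were held at −75 mV in symmetrical NaCl/EGTA/EDTA/HEPES, pH 7.5, with solution exchange within 50 ms. Current was normalized to Imax: residual current after 1 min preexposure then 2 mM cGMP, or steady-state current with compound added during 2 mM cGMP. Ki and Hill coefficient came from a modified Hill fit; τa from single-exponential fits; mean ± SEM.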

[2] = test system: CHM 15 (switched NH2-terminal domain through part of S1); experiment: Genistein inhibition of closed chimeric channel CHM 15; format: biochemical, bovine/rat; conditions: closed channels; behaved like parent channel
Summary of the method: (§1)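 Chimeric RETα/OLFα channels were expressed in Xenopus oocytes (50 nl of 50 ng/μl RNA, 2–7 d), and the vitelline membrane was removed. Inside-out patches were bathed in symmetrical 115 mM NaCl, 5 mM EGTA, 1 mM EDTA, 5 mM HEPES, pH 7.5, held at −75 mV. Test compound was preapplied 1 min to closed channels, then saturating 2 mM cGMP; residual current normalized to Imax.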

[3] = test system: CHM 19 (RETα with the OLFα pore); experiment: Genistein inhibition of closed chimeric channel CHM 19; format: biochemical, bovine/rat; conditions: closed channels
Summary of the method: as §1

[4] = test system: CHM18 (OLFα with a RETα cyclic nucleotide–binding domain); experiment: Genistein inhibition of closed chimeric channel CHM18; format: biochemical, bovine/rat; conditions: closed channels
Summary of the method: as §1

[5] = molecular target: T2, CHM23 (OLFα with RETα part of pore, S6 and part of C-linker) (Rattus norvegicus, UniProt Q00195, C329S/E325K/E350S/F357A/H396Q/I327V/I356V/K348R/K390R/L353F/Q399H/T383A/V373I/V394I); experiment: Genistein inhibition of closed chimeric channel CHM23; format: biochemical, bovine/rat
T2 sequence (Q00195 1-664 E325K/I327V/C329S/K348R/E350S/L353F/I356V/F357A/V373I/T383A/K390R/V394I/H396Q/Q399H): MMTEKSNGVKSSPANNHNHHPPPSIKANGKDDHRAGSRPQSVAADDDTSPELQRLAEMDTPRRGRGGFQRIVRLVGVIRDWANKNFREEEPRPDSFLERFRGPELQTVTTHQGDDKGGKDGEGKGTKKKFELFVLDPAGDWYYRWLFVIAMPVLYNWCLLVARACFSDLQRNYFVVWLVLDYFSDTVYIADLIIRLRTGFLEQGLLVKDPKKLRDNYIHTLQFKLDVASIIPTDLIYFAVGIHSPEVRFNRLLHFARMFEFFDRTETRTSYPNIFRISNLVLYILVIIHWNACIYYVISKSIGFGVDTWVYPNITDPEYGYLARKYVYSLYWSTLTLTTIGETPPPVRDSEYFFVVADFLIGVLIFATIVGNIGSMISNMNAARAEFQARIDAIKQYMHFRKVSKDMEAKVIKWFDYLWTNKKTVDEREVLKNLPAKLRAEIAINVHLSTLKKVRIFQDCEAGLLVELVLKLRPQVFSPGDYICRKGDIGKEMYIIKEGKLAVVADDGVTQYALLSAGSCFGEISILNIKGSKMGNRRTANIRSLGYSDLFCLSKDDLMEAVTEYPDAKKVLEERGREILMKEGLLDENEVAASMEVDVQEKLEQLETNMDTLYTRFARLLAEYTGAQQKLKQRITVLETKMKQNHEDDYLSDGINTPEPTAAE
Summary of the method: as §1

[6] = test system: CHM 14 (OLFα except for mid-S1 through S4); experiment: Genistein inhibition of closed chimeric channel CHM 14; format: biochemical, bovine/rat; conditions: closed channels
Summary of the method: as §1

[7] = test system: CHM11 (RETα with OLFα pore module: S5, P region, S6, initial C-linker); experiment: Genistein inhibition of chimeric channel CHM11; format: biochemical, bovine/rat
[8] = test system: CHM20 (S5 domain exchanged between RETα and OLFα); experiment: Genistein inhibition of closed chimeric channel CHM20; format: biochemical, bovine/rat; conditions: closed channels
Summary of the method: as §1

[9] = test system: CHM12 (RETα except for mid-S1 through S4); experiment: Genistein inhibition of closed chimeric channel CHM12; format: biochemical, bovine/rat; conditions: closed channels
Summary of the method: as §1

[10] = test system: CHM16 (switched NH2-terminal domain through part of S1); experiment: Genistein inhibition of closed chimeric channel CHM16; format: biochemical, bovine/rat; conditions: closed channels; behaved like parent channel
Summary of the method: as §1

[11] = test system: CHM 30 (converse substitution in OLFα background); experiment: Genistein inhibition of closed chimeric channel CHM 30; format: biochemical, bovine/rat; conditions: closed channels

Ki ([1]; closed channels): 4.3 ± 0.9 µM | Ki ([1]; fully activated channels (saturating cGMP)): 84.1 ± 6.8 µM | Hill coefficient of genistein inhibition ([1]; closed channels): 1.97 ± 0.08 | dissociation of genistein–PTK from closed channels (time) ([1]; closed channels): > 1 min | residual current, of maximal current ([1]; closed channels pretreated with Ni^2+ and genistein for 1 min): 32.1 ± 3.4% | residual current, of maximal current ([1]; closed channels pretreated with genistein alone): 1.3 ± 0.8% | association time constant (τa) ([1]; closed channels, 10 μM genistein): 9.1 ± 0.4 s | association time constant (τa) ([1]; closed channels, 25 μM genistein): 8.9 ± 0.6 s | association time constant (τa) ([1]; closed channels, 100 μM genistein): 8.6 ± 0.7 s | dissociation time constant ([1]; closed channels, first of two exponentials, 1-s cGMP puffs every 15 s): 66 s | dissociation time constant ([1]; closed channels, second of two exponentials, 1-s cGMP puffs every 15 s): 808 s | association time constant (τa) ([1]; closed channels, single exponential fit, Fig. 2 A, 100 μM genistein): 9.3 s | Hill coefficient of genistein inhibition ([1]; fully activated channels): 1.02 ± 0.03 | association time constant (τa) ([1]; fully activated channels, 25 μM genistein): 12.1 ± 0.6 s | association time constant (τa) ([1]; fully activated channels, 100 μM genistein): 12.6 ± 0.7 s | association time constant (τa) ([1]; fully activated channels, 250 μM genistein): 12.6 ± 0.9 s | association time constant (τa) ([1]; fully activated channels, single exponential fit, Fig. 2 B): 13.1 s | dissociation time constant ([1]; fully activated channels, single exponential, after 1 min preexposure): 14.4 s | efficacy of genistein inhibition ([1]; fully activated channels, steady-state current in saturating cGMP): 65 ± 6% | change in cGMP sensitivity ([1]; genistein applied on fully activated channels): fourfold decrease | inhibition at 100 µM ([1]; read-out: inhibition of macroscopic current): 41% | fraction of steady-state current from channels devoid of genistein–PTK ([1]; saturating cGMP plus genistein, Fig. 3 B protocol): < 60% | genistein inhibition [4]: no inhibition | inhibition of closed channels [5]: 99%
Compound: O=c1c(-c2ccc(O)cc2)coc2cc(O)cc(O)c12 [genistein]
effect of domain switch on genistein inhibition [2]: had no effect | effect of domain exchange on genistein inhibition [3]: did not alter genistein inhibition | genistein inhibition [6]: not inhibited | maximal inhibition ([7]; closed state, 500 μM genistein): ~15% | genistein sensitivity ([7]; open state, up to 500 μM genistein): completely insensitive | effect of domain exchange on genistein inhibition [8]: did not alter genistein inhibition | genistein inhibition [9]: fully inhibited | effect of domain switch on genistein inhibition [10]: had no effect | genistein inhibition [11]: neither substitution introduced genistein inhibition
